B1: Cholinesterase (Homo sapiens), P06276 (protein)
chain: MHSKVTIICIRFLFWFLLLCMLIGKSHTEDDIIIATKNGKVRGMNLTVFGGTVTAFLGIPYAQPPLGRLRFKKPQSLTKWSDIWNATKYANSCCQNIDQSFPGFHGSEMWNPNTDLSEDCLYLNVWIPAPKPKNATVLIWIYGGGFQTGTSSLHVYDGKFLARVERVIVVSMNYRVGALGFLALPGNPEAPGNMGLFDQQLALQWVQKNIAAFGGNPKSVTLFGESAGAASVSLHLLSPGSHSLFTRAILQSGSFNAPWAVTSLYEARNRTLNLAKLTGCSRENETEIIKCLRNKDPQEILLNEAFVVPYGTPLSVNFGPTVDGDFLTDMPDILLELGQFKKTQILVGVNKDEGTAFLVYGAPGFSKDNNSIITRKEFQEGLKIFFPGVSEFGKESILFHYTDWVDDQRPENYREALGDVVGDYNFICPALEFTKKFSEWGNNAFFYYFEHRSSKLPWPEWMGVMHGYEIEFVFGLPLERRDNYTKAEEILSRSIVKRWANFAKYGNPNETQNNSTSWPVFKSTEQKYLTLNTESTRIMTKLRAQQCRFWTSFFPKVLEMTGNIDEAEWEWKAGFHRWNNYMMDWKNQFNDYTSKKESCVGL
B2: Acetylcholinesterase (Homo sapiens), P22303 (protein)
chain: MRPPQCLLHTPSLASPLLLLLLWLLGGGVGAEGREDAELLVTVRGGRLRGIRLKTPGGPVSAFLGIPFAEPPMGPRRFLPPEPKQPWSGVVDATTFQSVCYQYVDTLYPGFEGTEMWNPNRELSEDCLYLNVWTPYPRPTSPTPVLVWIYGGGFYSGASSLDVYDGRFLVQAERTVLVSMNYRVGAFGFLALPGSREAPGNVGLLDQRLALQWVQENVAAFGGDPTSVTLFGESAGAASVGMHLLSPPSRGLFHRAVLQSGAPNGPWATVGMGEARRRATQLAHLVGCPPGGTGGNDTELVACLRTRPAQVLVNHEWHVLPQESVFRFSFVPVVDGDFLSDTPEALINAGDFHGLQVLVGVVKDEGSYFLVYGAPGFSKDNESLISRAEFLAGVRVGVPQVSDLAAEAVVLHYTDWLHPEDPARLREALSDVVGDHNVVCPVAQLAGRLAAQGARVYAYVFEHRASTLSWPLWMGVPHGYEIEFIFGIPLDPSRNYTAEEKIFAQRLMRYWANFARTGDPNEPRDPKAPQWPPYTAGAQQYVSLDLRPLEVRRGLRAQACAFWNRFLPKLLSATDTLDEAERQWKAEFHRWSSYMVHWKNQFDHYSKQDRCSDL

Columns and labels:
[1] = compound: O=C(NP(=O)(NN1CCCCC1)NN1CCCCC1)c1ccccc1; test: (§1) Inhibition of human BChE by double reciprocal Lineweaver-Burke plot assay
In short: (§2)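 Kinetics used the same Ellman read-out, with substrate varied: acetylthiocholine for AChE, butyrylthiocholine for BChE. Rates were taken as OD min-1 with and without inhibitor. Km and Vmax were derived from double-reciprocal Lineweaver-Burk plots of 1/V against 1/[S].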

[2] = compound: O=C(NP(=O)(NN1CCOCC1)NN1CCOCC1)c1ccccc1; test: as §1; in short: as §2
[3] = compound: O=P(NN1CCOCC1)(NN1CCOCC1)Oc1ccccc1; test: as §1; in short: as §2
[4] = compound: O=P(NN1CCOCC1)(NN1CCOCC1)c1ccccc1; test: as §1; in short: as §2
[5] = compound: O=P(O)(NN1CCCCC1)Oc1ccccc1; test: as §1; in short: as §2
[6] = compound: O=C(NP(=O)(NN1CCCCC1)NN1CCCCC1)c1ccccc1; test: (§3) Inhibition of human AChE by double reciprocal Lineweaver-Burke plot assay; in short: as §2
[7] = compound: O=C(NP(=O)(NN1CCOCC1)NN1CCOCC1)c1ccccc1; test: as §3; in short: as §2
[8] = compound: O=P(NN1CCOCC1)(NN1CCOCC1)Oc1ccccc1; test: as §3; in short: as §2
[9] = compound: O=P(O)(NN1CCCCC1)Oc1ccccc1; test: as §3; in short: as §2

| Protein | Km [1] [µM] | Vmax [1] [mM/min] | Km [2] [µM] | Vmax [2] [mM/min] | Km [3] [µM] | Vmax [3] [mM/min] | Km [4] [µM] | Vmax [4] [mM/min] | Km [5] [µM] | Vmax [5] [mM/min] | Km [6] [µM] | Vmax [6] [mM/min] | Km [7] [µM] | Vmax [7] [mM/min] | Km [8] [µM] | Vmax [8] [mM/min] | Km [9] [µM] | Vmax [9] [mM/min] |
| --- | --- | --- | --- | --- | --- | --- | --- | --- | --- | --- | --- | --- | --- | --- | --- | --- | --- | --- |
| B1 | 75 | 55.6 | 50 | 23.5 | 85 | 66.4 | 67 | 71.4 | 67 | 27.8 |  |  |  |  |  |  |  |  |
| B2 |  |  |  |  |  |  |  |  |  |  | 45 | 40 | 49 | 55.5 | 47 | 37 | 51 | 11.1 |
